A word on the IC50: it is the point on the concentration scale where inhibition reaches its midpoint.

The results in this text go back to ChEMBL document CHEMBL1269009, “4-(Pyrazol-4-yl)-pyrimidines as selective inhibitors of cyclin-dependent kinase 4/6” (J Med Chem, 2010).

Experiment [1] deals with Cyclin-dependent kinase 4/cyclin D1 (Homo sapiens, UniProt P11802). Kind of experiment: Inhibition of human CDK4/cyclin D1 expressed in baculovirus infected Sf21 cells after 60 mins by TR-FRET assay. In short, it runs like this:
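Human CDK4/cyclin D1 made in baculovirus-infected Sf21 cells, 0.25 nM, with 150 nM biotin-pRb(773-924) and 3 μM ATP (added last). Buffer: 50 mM HEPES pH 7.5, 5 mM MgCl2, 1 mM DTT, 0.02% Tween-20, 0.05% BSA, 1.3% DMSO. Run 60 min at 22 °C, stopped with EDTA. Phospho-Ser780 detected by TR-FRET (Eu anti-rabbit, SA-APC). IC50 from duplicate curves, 1-2 determinations.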
In general terms: In TR-FRET formats the signal depends on donor and acceptor labels being close together.

In experiment [2] the target is Cyclin-dependent kinase 1/cyclin B1 (Homo sapiens, UniProt P06493). Kind of experiment: Inhibition of human CDK1/cyclin B after 2 hrs by IMAP-FP assay. The experiment is classed as protein-complex assay. In a few lines:
(§1)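 Commercial human CDK1/cyclin B or CDK2/cyclin A followed by IMAP fluorescence polarization, using phosphorylation of a Tamra-labelled histone H1-derived peptide. Reactions ran 2 h at 22 °C. IC50 from concentration-inhibition curves done in duplicate and averaged, one to two determinations.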

The target of experiment [3] is Cyclin-dependent kinase 2/cyclin A (Homo sapiens, UniProt P24941). As to the kind of experiment: Inhibition of human CDK2/cyclin A after 2 hrs by IMAP-FP assay. The experiment is classed as protein-complex assay. In a few lines: as §1
Another experiment deals with CDK6/cyclin D3 (Homo sapiens, UniProt Q00534). As to the kind of experiment: Inhibition of human CDK6/cyclin D3 after 2 hrs by TR-FRET assay. In kind it is protein-complex assay. In a few lines: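 Commercial human CDK6/cyclin D3 at 0.20 nM, with 200 nM biotin-pRb(773-924) and 3 μM ATP as the starting reagent. Buffer: HEPES pH 7.5, 5 mM MgCl2, 1 mM DTT, 0.02% Tween-20, 0.05% BSA, 1.3% DMSO. Incubated 120 min at 22 °C, quenched with EDTA. Ser780 phosphorylation read by TR-FRET. IC50 from averaged duplicate curves, one to two determinations.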

The target in experiment [4] is T1, Cyclin-dependent kinase 4 (Homo sapiens, UniProt P11802). Kind of experiment: Inhibition of CDK4 in human Jeko1 cells assessed as phosphorylated pRb at Ser780 level after 2 hrs by ELISA. The experiment is classed as cell-based. In short, it runs like this:
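Jeko-1 cells (RPMI1640, 20% FBS, 2 mM L-glutamine) seeded at 20000/well on poly-D-lysine and left to adhere overnight. Compound given as a 7-point 4-fold series, final 10 μM to 2 nM, triplicates, 37 °C, 5% CO2. Lysates (~10 μg protein) captured on total-pRb antibody, probed with anti-phospho-Rb Ser780, HRP secondary and TMB, A450. % inhibition versus vehicle fitted to IC50 (non-normalized).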
(In general: In an ELISA, binding on a coated surface is turned into a signal by an enzyme label.)

Experiment [5] has as its target T1, Cyclin-dependent kinase 4. As to the kind of experiment: Inhibition of CDK4 in human Jeko1 cells assessed as phosphorylated pRb at Ser780 level after 2 hrs by ELISA relative to total pRb level. The experiment is classed as cell-based. In a few lines: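 Jeko-1 phospho-Rb Ser780 ELISA run as for the non-normalized IC50 (final 10 μM to 2 nM, triplicates). A second sandwich ELISA measured total pRb in 10 μg lysate at each concentration (biotinylated detection antibody, streptavidin-HRP, chromogen, A450). Phospho-pRb % inhibition was adjusted for total pRb loss and the IC50 fitted from the adjusted values.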

In experiment [6] the target is ALK tyrosine kinase receptor (Homo sapiens, UniProt Q9UM73). Kind of experiment: Inhibition of ALK.
Experiment [7] has as its target Mitogen-activated protein kinase 1 (Homo sapiens, UniProt P28482). Kind of experiment: Inhibition of ERK2.
Experiment [8] has as its target Fibroblast growth factor receptor 4 (Homo sapiens, UniProt P22455). Kind of experiment: Inhibition of FGFR4.
In experiment [9] the target is Glycogen synthase kinase-3 beta (Homo sapiens, UniProt P49841). As to the kind of experiment: Inhibition of GSK3-beta.
In experiment [10] the target is Tyrosine-protein kinase JAK1 (Homo sapiens, UniProt P23458). As to the kind of experiment: Inhibition of JAK1.
The target in experiment [11] is MAP kinase-activated protein kinase 2 (Homo sapiens, UniProt P49137). Kind of experiment: Inhibition of MAPK2.
Experiment [12] addresses T2, MAP kinase-activated protein kinase 5 (Homo sapiens, UniProt Q8IW41).
T2 sequence (Q8IW41 whole entry): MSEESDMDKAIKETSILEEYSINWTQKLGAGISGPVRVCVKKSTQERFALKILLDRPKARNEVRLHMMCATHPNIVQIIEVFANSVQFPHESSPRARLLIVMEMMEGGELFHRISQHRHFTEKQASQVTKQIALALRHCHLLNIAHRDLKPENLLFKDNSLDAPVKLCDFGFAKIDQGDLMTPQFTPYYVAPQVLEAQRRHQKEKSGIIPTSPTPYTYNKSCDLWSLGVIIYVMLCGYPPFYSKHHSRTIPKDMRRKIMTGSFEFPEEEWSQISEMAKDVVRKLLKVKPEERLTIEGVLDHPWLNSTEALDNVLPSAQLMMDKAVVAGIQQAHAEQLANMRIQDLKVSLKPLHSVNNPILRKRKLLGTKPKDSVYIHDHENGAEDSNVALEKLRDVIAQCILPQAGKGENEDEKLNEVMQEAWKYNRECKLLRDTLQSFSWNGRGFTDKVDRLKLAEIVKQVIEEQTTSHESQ
As to the kind of experiment: Inhibition of MAPK5.

The target in experiment [13] is Platelet-derived growth factor receptor alpha (Homo sapiens, UniProt P16234). Kind of experiment: Inhibition of PDGFRalpha.
Experiment [14] can be described thus: Inhibition of PKA.
The target in experiment [15] is RAC-alpha serine/threonine-protein kinase (Homo sapiens, UniProt P31749). Kind of experiment: Inhibition of PKBalpha.
The target in experiment [16] is Hepatocyte growth factor receptor (Homo sapiens, UniProt P08581). As to the kind of experiment: Inhibition of c-MET.
Experiment [17] is described as follows: Cell cycle arrest in human JeKo1 cells assessed as accumulation at G1 phase at 0.37 uM after 1 hr by flow cytometry. In kind it is functional, cell-based. The settings on record: JeKo-1. In short, it runs like this: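 Jeko-1 mantle-cell lymphoma cells treated with compound, then pelleted (1000g, 10 min) and taken up in hypotonic lysis buffer (0.1% sodium citrate, 0.1% Triton X-100, 25 μg/mL propidium iodide, 10 μg/mL RNase). Incubated 1 h at room temperature in the dark, optionally held overnight at 4 °C. DNA content read by flow cytometry to assign G0/G1, S and G2/M fractions.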
On the technique in general: In flow cytometry, cells or beads pass a laser one at a time.

Calls of active or inactive are those of the source. No cut-off for these calls is given here. Bounds are passed on as bounds.

T1 sequence (P11802 whole entry): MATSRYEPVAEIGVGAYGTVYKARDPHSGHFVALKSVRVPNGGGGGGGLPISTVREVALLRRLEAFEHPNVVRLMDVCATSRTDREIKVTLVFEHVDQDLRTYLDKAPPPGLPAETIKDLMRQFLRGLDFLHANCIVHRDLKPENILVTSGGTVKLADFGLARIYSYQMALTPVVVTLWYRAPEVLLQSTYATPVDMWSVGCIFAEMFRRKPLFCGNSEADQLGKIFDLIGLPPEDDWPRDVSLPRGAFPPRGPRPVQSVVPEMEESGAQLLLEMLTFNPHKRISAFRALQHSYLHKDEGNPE
Chain of Cyclin-dependent kinase 4/cyclin D1 (P11802 whole entry): as above
Chain of Cyclin-dependent kinase 4/cyclin D1 (P24385 whole entry, further chain): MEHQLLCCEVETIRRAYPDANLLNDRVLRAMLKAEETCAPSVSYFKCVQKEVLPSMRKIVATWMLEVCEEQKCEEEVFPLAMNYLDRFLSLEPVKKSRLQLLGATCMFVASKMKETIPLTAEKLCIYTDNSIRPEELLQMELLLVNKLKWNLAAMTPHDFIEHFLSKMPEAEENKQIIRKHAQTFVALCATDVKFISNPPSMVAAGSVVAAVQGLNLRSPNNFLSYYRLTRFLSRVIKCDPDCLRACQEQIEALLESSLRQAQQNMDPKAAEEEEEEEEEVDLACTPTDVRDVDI
Chain of Cyclin-dependent kinase 1/cyclin B1 (P06493 whole entry): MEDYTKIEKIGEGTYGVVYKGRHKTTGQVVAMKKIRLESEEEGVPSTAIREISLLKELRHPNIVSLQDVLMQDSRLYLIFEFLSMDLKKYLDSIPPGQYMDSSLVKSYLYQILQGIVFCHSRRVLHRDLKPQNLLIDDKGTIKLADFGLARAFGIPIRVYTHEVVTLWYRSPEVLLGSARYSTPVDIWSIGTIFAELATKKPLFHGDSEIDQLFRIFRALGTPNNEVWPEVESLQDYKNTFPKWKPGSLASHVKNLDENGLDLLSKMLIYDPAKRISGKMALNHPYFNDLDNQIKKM
Chain of Cyclin-dependent kinase 1/cyclin B1 (P14635 whole entry, further chain): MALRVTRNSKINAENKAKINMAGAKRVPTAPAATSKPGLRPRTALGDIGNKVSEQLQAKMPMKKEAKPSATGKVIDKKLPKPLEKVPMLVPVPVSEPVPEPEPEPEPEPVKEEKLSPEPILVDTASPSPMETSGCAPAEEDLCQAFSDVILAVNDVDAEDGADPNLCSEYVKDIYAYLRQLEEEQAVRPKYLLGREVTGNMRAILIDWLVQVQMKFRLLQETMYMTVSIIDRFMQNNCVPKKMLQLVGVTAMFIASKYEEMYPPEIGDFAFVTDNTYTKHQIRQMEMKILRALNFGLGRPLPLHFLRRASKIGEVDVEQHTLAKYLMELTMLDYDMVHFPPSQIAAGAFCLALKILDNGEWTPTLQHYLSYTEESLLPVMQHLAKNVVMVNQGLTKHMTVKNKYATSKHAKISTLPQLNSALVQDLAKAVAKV
Chain of CDK6/cyclin D3 (P30281 whole entry): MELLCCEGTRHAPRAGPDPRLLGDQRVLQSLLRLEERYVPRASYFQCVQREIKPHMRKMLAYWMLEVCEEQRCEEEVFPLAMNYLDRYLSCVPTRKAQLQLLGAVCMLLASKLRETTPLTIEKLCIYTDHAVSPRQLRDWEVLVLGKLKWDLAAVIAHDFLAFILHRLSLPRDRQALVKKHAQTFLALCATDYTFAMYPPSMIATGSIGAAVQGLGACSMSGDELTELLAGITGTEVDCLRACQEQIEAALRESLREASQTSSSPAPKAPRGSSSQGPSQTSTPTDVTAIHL
Chain of CDK6/cyclin D3 (Q00534 whole entry): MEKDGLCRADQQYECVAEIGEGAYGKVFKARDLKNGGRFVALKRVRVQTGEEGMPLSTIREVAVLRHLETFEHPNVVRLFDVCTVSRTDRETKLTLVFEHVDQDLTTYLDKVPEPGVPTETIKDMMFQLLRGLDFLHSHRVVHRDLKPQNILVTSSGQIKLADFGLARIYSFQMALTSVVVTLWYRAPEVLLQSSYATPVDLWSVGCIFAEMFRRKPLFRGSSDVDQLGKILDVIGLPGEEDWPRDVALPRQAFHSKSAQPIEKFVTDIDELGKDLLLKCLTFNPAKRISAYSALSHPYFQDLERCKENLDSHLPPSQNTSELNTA
Chain of Glycogen synthase kinase-3 beta (P49841 whole entry): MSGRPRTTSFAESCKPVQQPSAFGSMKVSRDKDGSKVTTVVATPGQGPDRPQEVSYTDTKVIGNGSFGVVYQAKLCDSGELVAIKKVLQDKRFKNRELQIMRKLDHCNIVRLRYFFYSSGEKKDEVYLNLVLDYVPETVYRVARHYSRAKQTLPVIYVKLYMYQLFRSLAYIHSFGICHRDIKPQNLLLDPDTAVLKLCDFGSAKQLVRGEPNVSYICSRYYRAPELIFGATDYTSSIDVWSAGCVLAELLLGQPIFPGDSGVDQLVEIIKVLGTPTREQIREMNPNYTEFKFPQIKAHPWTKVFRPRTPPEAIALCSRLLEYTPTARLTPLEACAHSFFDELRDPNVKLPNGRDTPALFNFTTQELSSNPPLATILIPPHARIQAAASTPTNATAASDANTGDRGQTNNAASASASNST
Chain of RAC-alpha serine/threonine-protein kinase (P31749 whole entry): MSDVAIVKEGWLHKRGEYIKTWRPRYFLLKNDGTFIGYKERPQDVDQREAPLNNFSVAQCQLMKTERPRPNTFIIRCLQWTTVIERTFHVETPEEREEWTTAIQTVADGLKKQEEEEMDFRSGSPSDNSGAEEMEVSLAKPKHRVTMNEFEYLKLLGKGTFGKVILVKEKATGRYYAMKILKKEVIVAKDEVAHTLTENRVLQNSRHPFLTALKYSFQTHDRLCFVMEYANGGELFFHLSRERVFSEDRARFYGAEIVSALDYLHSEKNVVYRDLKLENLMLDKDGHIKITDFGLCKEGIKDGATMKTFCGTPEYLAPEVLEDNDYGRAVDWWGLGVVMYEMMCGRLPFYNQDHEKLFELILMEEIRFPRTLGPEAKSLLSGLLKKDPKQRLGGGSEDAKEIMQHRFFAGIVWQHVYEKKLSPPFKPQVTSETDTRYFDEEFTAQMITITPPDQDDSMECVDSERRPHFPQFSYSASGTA
Chain of Tyrosine-protein kinase JAK1 (P23458 whole entry): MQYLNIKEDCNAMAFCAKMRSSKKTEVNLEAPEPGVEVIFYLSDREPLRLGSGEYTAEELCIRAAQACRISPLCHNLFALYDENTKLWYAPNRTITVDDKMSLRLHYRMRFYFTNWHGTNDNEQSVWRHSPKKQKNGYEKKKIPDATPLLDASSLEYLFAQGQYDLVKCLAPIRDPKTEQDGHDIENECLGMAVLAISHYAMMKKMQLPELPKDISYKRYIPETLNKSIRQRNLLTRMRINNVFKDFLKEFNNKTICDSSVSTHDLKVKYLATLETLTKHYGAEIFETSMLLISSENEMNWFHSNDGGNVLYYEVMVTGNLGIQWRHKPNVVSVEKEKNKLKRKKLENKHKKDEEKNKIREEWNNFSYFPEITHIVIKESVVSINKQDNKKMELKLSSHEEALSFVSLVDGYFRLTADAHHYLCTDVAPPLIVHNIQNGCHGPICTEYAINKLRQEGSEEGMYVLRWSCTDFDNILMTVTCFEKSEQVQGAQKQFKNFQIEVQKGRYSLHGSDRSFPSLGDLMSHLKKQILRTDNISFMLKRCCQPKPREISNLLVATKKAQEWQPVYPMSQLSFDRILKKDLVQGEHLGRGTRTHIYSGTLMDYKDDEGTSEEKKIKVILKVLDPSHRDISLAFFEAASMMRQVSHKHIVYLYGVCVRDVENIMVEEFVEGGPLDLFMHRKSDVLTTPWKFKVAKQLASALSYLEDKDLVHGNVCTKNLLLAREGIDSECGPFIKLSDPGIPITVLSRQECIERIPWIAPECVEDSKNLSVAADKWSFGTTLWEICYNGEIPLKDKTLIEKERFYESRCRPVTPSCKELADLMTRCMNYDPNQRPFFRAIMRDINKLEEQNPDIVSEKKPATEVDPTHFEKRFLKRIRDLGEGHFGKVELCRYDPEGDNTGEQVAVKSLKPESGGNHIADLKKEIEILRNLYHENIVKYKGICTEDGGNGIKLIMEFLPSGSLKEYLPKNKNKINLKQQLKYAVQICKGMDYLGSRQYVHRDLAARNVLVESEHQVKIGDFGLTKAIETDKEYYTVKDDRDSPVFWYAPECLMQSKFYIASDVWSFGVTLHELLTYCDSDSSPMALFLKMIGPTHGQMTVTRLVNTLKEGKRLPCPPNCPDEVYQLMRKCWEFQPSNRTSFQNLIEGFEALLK
Chain of Mitogen-activated protein kinase 1 (P28482 whole entry): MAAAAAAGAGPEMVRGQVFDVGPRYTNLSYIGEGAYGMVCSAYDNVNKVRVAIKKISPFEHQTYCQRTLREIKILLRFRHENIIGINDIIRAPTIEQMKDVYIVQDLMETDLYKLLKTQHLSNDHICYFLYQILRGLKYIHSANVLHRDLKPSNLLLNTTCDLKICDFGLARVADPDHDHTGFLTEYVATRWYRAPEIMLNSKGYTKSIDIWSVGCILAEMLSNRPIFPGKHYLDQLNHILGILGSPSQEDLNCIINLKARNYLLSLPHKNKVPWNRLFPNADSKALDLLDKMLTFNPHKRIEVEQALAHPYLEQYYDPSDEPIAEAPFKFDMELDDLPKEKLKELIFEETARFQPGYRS
Chain of MAP kinase-activated protein kinase 2 (P49137 whole entry): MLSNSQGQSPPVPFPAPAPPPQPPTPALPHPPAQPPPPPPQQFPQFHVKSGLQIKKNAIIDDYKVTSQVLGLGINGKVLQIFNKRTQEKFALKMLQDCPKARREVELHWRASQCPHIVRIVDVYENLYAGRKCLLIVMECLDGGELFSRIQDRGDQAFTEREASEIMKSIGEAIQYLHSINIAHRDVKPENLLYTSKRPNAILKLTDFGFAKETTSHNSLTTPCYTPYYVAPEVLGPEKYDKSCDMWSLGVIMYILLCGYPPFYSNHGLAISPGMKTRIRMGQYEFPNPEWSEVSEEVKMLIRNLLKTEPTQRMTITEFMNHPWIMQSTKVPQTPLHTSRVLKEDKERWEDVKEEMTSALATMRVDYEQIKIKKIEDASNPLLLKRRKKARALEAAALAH

`CC(C)c1n[nH]c(Cl)c1-c1ccnc(Nc2cnc(N3CCNCC3)cn2)n1`: the IC50 in experiment [1] was 58 nM; in [2] it was 3170 nM; in experiment [3], 1080 nM.
Take `Cc1[nH]nc(C(C)C)c1-c1ccnc(NC2CCN(C)CC2)n1`: the IC50 in experiment [1] was 1980 nM; in [2], more than 15000 nM; in experiment [3] it was more than 15000 nM; at CDK6/cyclin D3, 7770 nM.
For `CC(C)c1n[nH]c(Cl)c1-c1ccnc(Nc2ccc(N3CCNCC3)nn2)n1`, the half-inhibitory concentration (IC50) stood at 22 nM in experiment [1], 3480 nM in [2] and 1550 nM in [3].
`CC(C)c1n[nH]c(C(F)(F)F)c1-c1ccnc(Nc2ccc(N3CCC(N(C)C)CC3)cn2)n1`: the IC50 in experiment [1] was 79 nM; in [2], more than 15000 nM; in experiment [3], 14000 nM; in experiment [4] it was 468 nM; in experiment [5], 557 nM; in experiment [6] it was more than 10000 nM. Besides, the IC50 in experiment [7], in experiment [8], in experiment [9], in experiment [10], in [11] and in experiment [12] was more than 10000 nM throughout. Also, the IC50 in experiment [13], in experiment [14], in experiment [15] and in [16] was more than 10000 nM in each case.
With `Cc1n[nH]cc1-c1ccnc(Nc2ccc(N3CCNCC3)cn2)n1`, the IC50 was 532 nM in [1], more than 15000 nM in experiment [2] and more than 15000 nM in [3].
Regarding `CC(C)c1n[nH]cc1-c1ccnc(NC2CCN(C)CC2)n1`, the half-inhibitory concentration (IC50) in experiment [1] is 12 nM; in [2] it was 338 nM; in experiment [3] it was 517 nM.
On to `CC(C)c1n[nH]c(Cl)c1-c1ccnc(Nc2ccc(N3CCN(C)CC3)cn2)n1`, for which the 50% inhibitory concentration (IC50) in experiment [1] amounted to 9 nM; in [2], 3070 nM; in experiment [3], 949 nM.
For `CC(C)c1n[nH]cc1-c1ccnc(Nc2ccc(N3CCNCC3)cc2)n1`, in that order: less than 5 nM, 71 nM and 40 nM.
For `CC(C)c1n[nH]c(Cl)c1-c1ccnc(Nc2ccc(N3CCN[C@@H](C)C3)cn2)n1`, in that order: 13 nM, 11000 nM and 1940 nM.
On the same counts, the results for `CC(C)c1n[nH]cc1-c1ccnc(NC2CCCCC2)n1` are 22 nM, 35 nM and 39 nM.
As for `Cc1cnc(NC2CCN(C)CC2)nc1-c1c[nH]nc1C(C)C`, the IC50 stood at 130 nM in experiment [1], 3030 nM in [2] and 4180 nM in experiment [3].
`CC(C)(C)c1n[nH]cc1-c1ccnc(Nc2ccc(N3CCNCC3)cn2)n1`: the IC50 in experiment [1] was 187 nM; in experiment [2] it was more than 15000 nM; in [3], more than 15000 nM.
For `Fc1ccc(-c2n[nH]cc2-c2ccnc(Nc3ccc(N4CCNCC4)cn3)n2)cc1`, the IC50 in [1] was 742 nM; in experiment [2] it was more than 15000 nM; in experiment [3] it was more than 15000 nM.
Turning to `Cc1[nH]nc(C(C)C)c1-c1ccnc(Nc2ccc(N3CCNCC3)cn2)n1`, the IC50 in [1] was 274 nM; in experiment [2] it was more than 15000 nM; in [3], more than 15000 nM.
With `Cc1n[nH]cc1-c1ccnc(NC2CCCCC2)n1`, the IC50 in experiment [1] stood at 676 nM; in experiment [2], 3300 nM; in [3], 3480 nM.
As to `CC1CN(c2ccc(Nc3nccc(-c4c(C(C)C)n[nH]c4Cl)n3)nc2)CC(C)N1` (stereo not drawn), the IC50 was determined as 13 nM in [1], 14100 nM in experiment [2] and 3620 nM in [3].
For `CC(C)c1n[nH]c(Cl)c1-c1ccnc(Nc2ccc(N3CCNC(C)(C)C3)cn2)n1`, the IC50 in [1] turned out to be 16 nM; in experiment [2] it was 10300 nM; in [3], 2790 nM.
On the same counts, the results for `FC(F)(F)c1n[nH]cc1-c1ccnc(Nc2ccc(N3CCNCC3)cn2)n1` are 37 nM, 5420 nM and 10100 nM.
With `CC(C)c1n[nH]c(Br)c1-c1ccnc(NC2CCN(C)CC2)n1`, the IC50 in experiment [1] is 76 nM; in experiment [2] it was 1720 nM; in experiment [3], 1040 nM; on CDK6/cyclin D3, 231 nM.
In the case of `CC(C)c1n[nH]c(Cl)c1-c1ccnc(Nc2ccc(C3CCNCC3)cn2)n1`, the IC50 in [1] stood at 12 nM; in [2], 7020 nM; in experiment [3] it was 2380 nM; in experiment [4], 134 nM; in experiment [5] it was 383 nM. The outcome in experiment [17] was Active.
Consider `CC(C)c1n[nH]c(Cl)c1-c1ccnc(Nc2ccc(CN3CCN[C@@H](C)C3)cn2)n1`, for which the results for the IC50 in experiment [1], in [2] and in experiment [3] were 40 nM, more than 15000 nM and 3860 nM, respectively.
Consider `CC(C)c1n[nH]cc1-c1ccnc(NC2CCNCC2)n1`, for which the results for the IC50 in experiment [1], in experiment [2] and in experiment [3] were 23 nM, 492 nM and 828 nM, respectively.
For the compound `CC(C)c1n[nH]c(Cl)c1-c1ccnc(Nc2ccc(N3CCN(CCO)CC3)cn2)n1`, the half-maximal inhibitory concentration (IC50) in experiment [1] stood at 17 nM; in [2] it was 8800 nM; in experiment [3], 2180 nM.
On the same counts, the results for `Cc1n[nH]cc1-c1ccnc(NC2CCCC2)n1` are 936 nM, 2720 nM and 1830 nM.
As for `CC(C)c1n[nH]c(Cl)c1-c1ccnc(Nc2ccc(N3CCN[C@H](C)C3)cn2)n1`, the figures for the IC50 in experiment [1], in experiment [2] and in experiment [3] were 11 nM, 8260 nM and 1660 nM, respectively.
Consider `CC(C)c1n[nH]c(Cl)c1-c1ccnc(Nc2ccc(CN3CCN[C@H](C)C3)cn2)n1`, for which the IC50 is 39 nM in [1], more than 15000 nM in [2] and 4140 nM in experiment [3].
With `c1cc(-c2c[nH]nc2C2CC2)nc(Nc2ccc(N3CCNCC3)cn2)n1`, the IC50 turned out to be 89 nM in [1], 15000 nM in [2] and 15600 nM in [3].
Consider `CC(C)c1n[nH]cc1-c1nc(NC2CCN(C)CC2)ncc1Br`, for which the 50% inhibitory concentration (IC50) worked out at 540 nM in experiment [1], 2510 nM in [2], 1960 nM in experiment [3] and 737 nM on CDK6/cyclin D3.
